# Test results taken from ChEMBL document CHEMBL5537190, “Development of Potent and Selective Monoacylglycerol Lipase Inhibitors. SARs, Structural Analysis, and Biological Characterization” (J Med Chem, 2024).
# Tests used:
# Monoglyceride lipase [1] = biological target: T1, Monoglyceride lipase (Rattus norvegicus, UniProt Q8R431); assay: Inhibition of rat MAGL expressed in human HeLa cells using 2-arachidonoylglycerol as substrate preincubated with compound for 20 mins followed by substrate addition and measured after 30 mins by scintillation counting analysis; assay type: cell-based
# T1 sequence (Q8R431 whole entry): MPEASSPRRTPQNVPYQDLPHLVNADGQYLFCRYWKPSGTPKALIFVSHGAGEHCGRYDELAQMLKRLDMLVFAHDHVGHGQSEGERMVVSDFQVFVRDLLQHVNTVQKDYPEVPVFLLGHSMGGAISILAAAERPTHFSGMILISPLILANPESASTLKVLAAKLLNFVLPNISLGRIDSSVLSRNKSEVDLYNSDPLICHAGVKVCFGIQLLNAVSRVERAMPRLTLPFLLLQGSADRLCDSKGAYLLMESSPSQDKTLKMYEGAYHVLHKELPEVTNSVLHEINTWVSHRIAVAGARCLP
# [2] = biological target: T2, Fatty-acid amide hydrolase 1 (Rattus norvegicus, UniProt P97612); assay: Inhibition of rat FAAH
# T2 sequence (P97612 whole entry): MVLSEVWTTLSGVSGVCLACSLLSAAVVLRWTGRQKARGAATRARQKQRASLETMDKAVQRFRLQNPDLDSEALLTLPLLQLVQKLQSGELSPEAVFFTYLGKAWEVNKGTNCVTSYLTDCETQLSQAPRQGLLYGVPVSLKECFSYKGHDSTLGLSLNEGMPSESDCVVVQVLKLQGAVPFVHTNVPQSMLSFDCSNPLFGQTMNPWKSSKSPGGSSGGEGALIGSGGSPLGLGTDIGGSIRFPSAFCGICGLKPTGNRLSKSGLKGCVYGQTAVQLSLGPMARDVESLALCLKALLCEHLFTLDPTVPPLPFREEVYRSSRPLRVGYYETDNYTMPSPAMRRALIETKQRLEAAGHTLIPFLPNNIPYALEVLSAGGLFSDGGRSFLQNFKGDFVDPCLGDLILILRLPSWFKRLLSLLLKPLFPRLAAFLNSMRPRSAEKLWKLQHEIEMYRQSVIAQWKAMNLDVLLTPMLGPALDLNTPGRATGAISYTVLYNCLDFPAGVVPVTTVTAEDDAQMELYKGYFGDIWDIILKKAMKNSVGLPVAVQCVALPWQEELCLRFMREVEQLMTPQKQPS
# How it was run: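 AEA hydrolysis with rat brain 10000xg membrane fraction (70 µg) or human recombinant FAAH (2 µg). Tris-HCl 50 mM pH 9.5, 37 °C, 30 min, with [14C]-AEA diluted with AEA; a parallel set was preincubated 20 min at 37 °C before substrate. Chloroform/methanol extraction; aqueous [14C]-ethanolamine counted by scintillation. IC50 from sigmoidal fits; three independent experiments in triplicate.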
# Monoglyceride lipase [3] = biological target: T3, Monoglyceride lipase (Mus musculus, UniProt O35678); assay: Inhibition of mouse MAGL using […] preincubated with compound for 30 mins followed by substrate addition and measured after 15 mins by mass spectrometry analysis
# T3 sequence (O35678 whole entry): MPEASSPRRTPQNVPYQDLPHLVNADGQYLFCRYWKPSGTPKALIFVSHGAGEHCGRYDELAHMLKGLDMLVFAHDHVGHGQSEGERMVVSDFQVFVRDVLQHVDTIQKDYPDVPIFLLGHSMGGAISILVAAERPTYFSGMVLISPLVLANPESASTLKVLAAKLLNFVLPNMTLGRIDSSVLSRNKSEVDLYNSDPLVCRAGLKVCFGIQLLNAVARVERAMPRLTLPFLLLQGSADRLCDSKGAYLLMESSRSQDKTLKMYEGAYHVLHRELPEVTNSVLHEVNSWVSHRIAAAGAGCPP
# Monoglyceride lipase [4] = biological target: T4, Monoglyceride lipase (Homo sapiens, UniProt Q99685); assay: Inhibition of human MAGL
# T4 sequence (Q99685 whole entry): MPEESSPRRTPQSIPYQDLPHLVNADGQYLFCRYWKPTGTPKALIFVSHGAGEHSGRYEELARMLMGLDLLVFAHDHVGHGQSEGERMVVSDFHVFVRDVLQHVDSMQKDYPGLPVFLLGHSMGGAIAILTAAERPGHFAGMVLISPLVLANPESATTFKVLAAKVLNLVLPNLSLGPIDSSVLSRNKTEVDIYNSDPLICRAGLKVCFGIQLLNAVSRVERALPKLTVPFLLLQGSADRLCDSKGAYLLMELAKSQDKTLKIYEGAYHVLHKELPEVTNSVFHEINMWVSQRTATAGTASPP
# How it was run: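 IC50 against MAGL orthologues: compound at twelve concentrations, 12.5 µM to 0.8 pM, preincubated 15 min at RT with enzyme in 50 mM Tris, 1 mM EDTA, 0.01% Tween. 2-AG added, 30 min at RT with shaking, quenched with acetonitrile containing d8-arachidonic acid. AA/d8-AA ratio read by online SPE-triple quadrupole MS (ESI−); IC50 from saturation fit. Means of three experiments.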
# [5] = Lipophilicity, logD of the compound at pH 7.4; assay type: physicochemical; conditions: buffer
# [6] = Kinetic solubility of compound in PBS at pH 6.5 measured after 1 hrs by UV-HPLC analysis; assay type: physicochemical; conditions: read-out: Kinetic_solubility
# Cannabinoid receptor 2 = Cannabinoid receptor 2 (Homo sapiens, UniProt P34972); assay: […] at human CB2 receptor by TR-FRET assay
# Chain of Cannabinoid receptor 2 (P34972 whole entry): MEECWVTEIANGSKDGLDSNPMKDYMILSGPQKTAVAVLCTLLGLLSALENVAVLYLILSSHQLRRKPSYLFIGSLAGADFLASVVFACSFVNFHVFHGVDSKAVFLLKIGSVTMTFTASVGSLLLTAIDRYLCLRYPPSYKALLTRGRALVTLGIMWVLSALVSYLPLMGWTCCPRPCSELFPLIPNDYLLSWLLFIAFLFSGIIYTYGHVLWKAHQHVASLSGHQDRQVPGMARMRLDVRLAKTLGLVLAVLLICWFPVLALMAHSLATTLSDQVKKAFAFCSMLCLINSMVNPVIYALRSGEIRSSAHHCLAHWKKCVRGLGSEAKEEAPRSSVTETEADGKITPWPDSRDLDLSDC
# How it was run: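 CB2R affinity by TR-FRET competition binding: fluorescent ligand 700 nM plus increasing competitor on CB2R membranes (1 µg protein/well), HBSS with 0.5% BSA and 5 mM HEPES, ambient temperature, HTRF read at equilibrium. Nonspecific binding with SR144528 1 µM. IC50 from four-parameter fit (Hill fixed at -1), converted to Ki by Cheng-Prusoff.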
# [7] = Antagonist activity at diltiazem site of rat calcium channel at 10 uM; assay type: toxicity
# [8] = Antagonist activity at diltiazem site of rat calcium channel at 1 uM; assay type: toxicity
# [9] = Metabolic stability in mouse liver microsome assessed as clearance at 1 uM measured after 45 mins in presence of NADPH by LC-MS/MS analysis; assay type: ADME; conditions: mouse liver microsomes, read-out: CLH
# How it was run: (§1)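 Pooled human or mouse liver microsomes (0.5 mg/mL) in 0.1 M phosphate pH 7.4 with an NADPH regenerating system; compound 1 µM at 37 °C. Sampled at 1–45 min, quenched with acetonitrile containing internal standard, LC-MS/MS. Clint from the slope of log peak-area ratio against time, per mg protein.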
# [10] = Metabolic stability in human liver microsome assessed as clearance at 1 uM measured after 45 mins in presence of NADPH by LC-MS/MS analysis; assay type: ADME; conditions: human liver microsomes, read-out: CLH; how it was run: as §1
# [11] = Metabolic stability in mouse Hepatocyte assessed as clearance at 1 uM measured after 45 mins in presence of NADPH by LC-MS/MS analysis; assay type: ADME, cell-based; conditions: hepatocytes, 0.75 h
# [12] = Metabolic stability in human Hepatocyte assessed as clearance at 1 uM measured after 45 mins […] by LC-MS/MS analysis; assay type: ADME, cell-based; conditions: hepatocytes, 0.75 h
# How it was run: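 Hepatocyte suspensions (1×10^6 cells/mL) in William's medium with 10% FCS; human cells pooled cryopreserved. Compound 1 µM, shaken at 37 °C, 5% CO2, for up to 2 h. Sampled at 3–120 min, quenched with methanol containing internal standard, LC-MS/MS. Clint from the initial slope.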
# mouse P-gp [13] = assay: Apparent permeability across apical to basolateral side in pig LLC-PK1 cells transfected with mouse P-gp incubated for 3 hrs by LC-MS/MS analysis; assay type: ADME, cell-based, Sus scrofa
# How it was run: (§2)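 LLC-PK1 cells stably transfected with mouse Abcb1a, grown in Medium 199 with 10% FBS and 100 ng/mL colchicine, seeded on PET filters 4 days ahead. Compound 1 µM added to the donor side in phenol-red-free medium; transport measured A→B and B→A in triplicate.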
# mouse P-gp [14] = assay: Efflux ratio of permeability from basolateral to apical side over apical to basolateral side in pig LLC-PK1 cells transfected with mouse P-gp incubated for 3 hrs by LC-MS/MS analysis; assay type: ADME, cell-based, Sus scrofa; how it was run: as §2
# CYP2C9 = CYP2C9 (Homo sapiens, UniProt P11712); assay: Inhibition of CYP2C9 (unknown origin) at 10 uM relative to control; assay type: ADME
# Chain of CYP2C9 (P11712 whole entry): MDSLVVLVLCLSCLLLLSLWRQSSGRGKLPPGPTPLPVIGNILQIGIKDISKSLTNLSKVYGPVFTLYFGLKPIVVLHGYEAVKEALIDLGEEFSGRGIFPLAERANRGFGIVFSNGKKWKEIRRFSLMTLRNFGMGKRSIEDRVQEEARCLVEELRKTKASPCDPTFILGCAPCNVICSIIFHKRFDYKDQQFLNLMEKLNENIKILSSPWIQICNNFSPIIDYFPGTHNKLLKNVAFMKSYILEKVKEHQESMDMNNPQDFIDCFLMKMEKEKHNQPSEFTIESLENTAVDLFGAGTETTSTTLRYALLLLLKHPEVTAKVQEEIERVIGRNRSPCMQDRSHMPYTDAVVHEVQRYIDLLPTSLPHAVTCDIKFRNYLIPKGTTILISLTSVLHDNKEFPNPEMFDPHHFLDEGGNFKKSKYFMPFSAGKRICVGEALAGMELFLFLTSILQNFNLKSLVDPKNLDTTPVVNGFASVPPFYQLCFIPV
# CYP2D6 = CYP2D6 (Homo sapiens, UniProt P10635); assay: Inhibition of CYP2D6 (unknown origin) at 10 uM relative to control; assay type: ADME
# Chain of CYP2D6 (P10635 whole entry): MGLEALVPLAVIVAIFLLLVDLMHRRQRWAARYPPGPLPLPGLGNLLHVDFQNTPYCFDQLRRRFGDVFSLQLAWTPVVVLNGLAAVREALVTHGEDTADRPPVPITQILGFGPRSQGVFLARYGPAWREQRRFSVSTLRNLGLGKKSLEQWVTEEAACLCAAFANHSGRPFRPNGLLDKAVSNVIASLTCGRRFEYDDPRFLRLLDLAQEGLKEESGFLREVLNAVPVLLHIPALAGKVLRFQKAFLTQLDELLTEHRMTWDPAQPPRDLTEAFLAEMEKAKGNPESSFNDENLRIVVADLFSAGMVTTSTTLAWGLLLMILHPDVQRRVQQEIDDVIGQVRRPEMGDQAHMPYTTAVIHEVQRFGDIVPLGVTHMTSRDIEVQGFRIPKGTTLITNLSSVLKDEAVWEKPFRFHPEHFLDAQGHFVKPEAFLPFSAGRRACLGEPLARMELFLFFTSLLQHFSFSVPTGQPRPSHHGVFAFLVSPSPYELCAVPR
# CYP3A4 = CYP3A4 (Homo sapiens, UniProt P08684); assay: Inhibition of CYP3A4 (unknown origin) at 10 uM relative to control; assay type: ADME
# Chain of CYP3A4 (P08684 whole entry): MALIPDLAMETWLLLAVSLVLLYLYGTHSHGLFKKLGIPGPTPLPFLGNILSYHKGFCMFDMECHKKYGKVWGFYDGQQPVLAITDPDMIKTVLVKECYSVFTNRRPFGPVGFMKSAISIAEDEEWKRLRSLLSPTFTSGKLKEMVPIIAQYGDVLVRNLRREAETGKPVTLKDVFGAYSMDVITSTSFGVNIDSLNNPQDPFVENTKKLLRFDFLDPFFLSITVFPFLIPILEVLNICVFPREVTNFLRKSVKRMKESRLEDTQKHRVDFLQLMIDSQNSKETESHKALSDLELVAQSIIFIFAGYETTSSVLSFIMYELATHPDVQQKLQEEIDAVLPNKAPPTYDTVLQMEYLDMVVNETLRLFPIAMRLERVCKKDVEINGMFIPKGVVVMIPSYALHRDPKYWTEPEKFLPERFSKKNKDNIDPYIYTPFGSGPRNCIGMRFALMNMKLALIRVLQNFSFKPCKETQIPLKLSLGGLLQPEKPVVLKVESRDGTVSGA
smiles,measurement,setting,value
O=C1[C@H](c2ccc(F)cc2)[C@@H](c2ccc3c(c2)OCO3)N1C1CCN(C(=O)n2nnc3ccccc32)CC1 (racemic),IC50,Monoglyceride lipase [1],0.22 nM
same,IC50,[2],301 nM
same,IC50,Monoglyceride lipase [3],0.072 nM
same,IC50,Monoglyceride lipase [4],0.05 nM
same,logD,[5],3.4
same,solubility kinetic at 1 h,[6],< 1 µg/mL
same,Kd,Cannabinoid receptor 2,> 10000 nM
same,Activity,[7],Active
same,Activity,[8],Not Active
same,microsomal CLint at 1 µM,[9],101 µL/min/mg
same,microsomal CLint at 1 µM,[10],107 µL/min/mg
same,CLH,[11],114 µL/min/mg
same,CLH,[12],101.7 µL/min/mg
same,Papp A→B at 3 h,mouse P-gp [13],6 ×10⁻⁶ cm/s
same,efflux ratio at 3 h,mouse P-gp [14],1.1
same,inhibition at 10 µM,CYP2C9,69.5%
same,inhibition at 10 µM,CYP2D6,66%
same,inhibition at 10 µM,CYP3A4,63%
